# INS promoter act = TRM-6 insulin promoter activation; activation, % at 2 µM; TRM-6 cells (human fetal islet line), insulin promoter eGFP reporter, imaging; plate-scaled: unstimulated 0, stimulated control 100; 0.81% of 130,000 active;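 active = activation at 2 µM above a set limit, confirmed on inspection of the cell images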;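 note: share of cells whose green reporter signal exceeds an intensity cutoff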
#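 Test system: TRM-6 insulin promoter–eGFP reporter cells / Quantity: 1,000 cells per well / Reagent: tamoxifen inducer, 0.75 µM, in seeding medium / Compound dosing: 2 µM final, single concentration / Schedule: overnight tamoxifen, then two-day compound incubation at 37 °C / Measured by: automated fluorescence imaging of paraformaldehyde-fixed, Hoechst-counterstained cells, green channel / Read-out: percent activation from GFP-positive cell fraction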
# Starred values were filed as active, the others as inactive. The entries come from a sample that favours hits as a whole.
SMILES,INS promoter act
CC(=O)Nc1ccc(NC(=O)CN(c2cccc([N+](=O)[O-])c2)S(C)(=O)=O)cc1,5.9
CC(C)Cc1ccc(C(C)C(=O)O)cc1 (centres undefined),4.5
COCCn1c(-c2ccc(-c3ccc([N+](=O)[O-])cc3Br)o2)nc2c1c(=O)[nH]c(=O)n2CC(C)C,114.3
CC1=C(C(=O)Nc2ccc(F)cc2)C(c2ccc(C)o2)C2=C(CC(C)(C)CC2=O)N1 (centres undefined),295.8
O=C(CC1SC(=NCc2ccccc2)NC1=O)Nc1ccccc1 (centres undefined),108.3
CCN(CC)C(=O)C(Cc1ccccc1)N1C(=O)c2ccccc2C1=O (centres undefined),4.3
COc1ccc(C(=O)Nc2ccc(N3CCOCC3)cc2)cc1S(=O)(=O)NC1CCCC1,-7.1
COc1ccccc1OCc1ccc(C(=O)NC(C)(C)C)o1,50.0
CCCCN(CCCC)NC(=O)c1ccccc1,-7.0
Cc1ccccc1N1C(S)=C(C#N)C(=O)NC12CCCCC2,-2.7
Cc1cc(Cl)c(OCCN2C(=O)NC(C)(C)C2=O)c(Br)c1,538.5*
O=C(Nn1cnnc1)c1cccc(S(=O)(=O)N2CCOCC2)c1,6.7
COc1ccc(S(=O)(=O)N2CCC(C(=O)Nc3ccc(F)cc3)CC2)c2cccnc12,0.0
O=C1C2C3C=CC(CC3)C2C(=O)N1c1ccccc1[N+](=O)[O-] (centres undefined),-7.1
COCc1cc(C)nc(OCC(=O)N/N=C\c2cc(C)n(-c3cccc(C(F)(F)F)c3)c2C)c1C#N,8.1
O=C(CSc1nc2ccccc2s1)CSc1nc2ccccc2s1,94.3*
COc1ccc(CN(C)C(C)C(=O)Nc2ccc(S(=O)(=O)N3CCCC3)cc2)c(OC)c1OC (centres undefined),-7.1
N/C(=N\OC(=O)CCC1CCCC1)c1ccccn1,-6.7
Cc1nnc(SCC(=O)NCc2ccco2)n1Cc1ccccc1,6.9
COc1ccc([N+](=O)[O-])cc1NC(=O)CC(c1ccccc1)c1ccccc1,192.9
COc1ccccc1NC(=O)CSc1nnc(-c2ccco2)n1Cc1ccco1,7.7
CC(=O)c1cccc(NC(=O)/C=C/c2ccc([N+](=O)[O-])s2)c1,614.3*
COCCNC(=O)C(OC(=O)CC1Sc2ccccc2NC1=O)c1ccccc1 (centres undefined),414.3*
O=C(Nc1cccnc1)c1cn(-c2ccccc2)nc1-c1cccs1,-8.3
CCOC(=O)C1CCCN(c2cc(=O)n(C3CCCCC3)c(=O)[nH]2)C1 (centres undefined),123.5*
SMILES,INS promoter act
O=C(Nc1cc2c(oc1=O)CCCC2=O)c1cccc(Cl)c1,-7.1
CC(C)CNS(=O)(=O)c1ccc(CCC(=O)N2CCN(Cc3ccc4c(c3)OCO4)CC2)cc1,468.8*
O=C(NCC1OCCc2ccccc21)c1ccc(NC(=O)c2ccc(Cl)cc2)cc1 (centres undefined),-6.5
NC(=O)C1CCN(C2CC(=O)N(c3ccc(F)c(Cl)c3)C2=O)CC1 (centres undefined),85.7*
CNC(=S)/N=C(/Nc1ccccc1)c1ccccc1,122.2
COc1ccc(Cn2c(-c3ccc(OC)cc3)nc3ccccc32)cc1,8.6
O=C(CCCN1C(=O)c2ccccc2C1=O)NCc1cccnc1,473.3*
CN(c1ccccc1)c1ccc(/C=N/NC(=O)CC#N)cc1,-3.8
CCN1C(c2ccccc2)=C(c2ccccc2)S/C1=C\C=C1/SC(=S)N(C)C1=O,4.5
COC(=O)c1[nH]c2ccc(C)cc2c1NC(=O)Nc1ccccc1OC,0.0
O=S(=O)(Nc1nc(-c2sccc2Cl)cs1)c1cc(Cl)ccc1Cl,-9.4
c1ccc(Oc2ccc(-c3ccnc4ncnn34)cc2)cc1,397.1*
COc1ccc(NC(=O)CSc2nnnn2C)cc1,-7.1
Cc1ccc(Cn2nnnc2CN2CCC(O)(c3ccc(F)cc3)CC2)cc1,0.0
COc1ccccc1NC(=O)CC1C(=O)NCCN1C(=O)Nc1ccccc1 (centres undefined),0.0
COC(=O)c1ccc(Oc2coc3cc(OCc4ccc([N+](=O)[O-])cc4)ccc3c2=O)cc1,3.1
CCOc1ccccc1C(=O)Nc1cnn(Cc2ccc(F)cc2)c1,7.4
COC(=O)CN1C(=O)S/C(=C/c2ccc(N3CCCCC3)o2)C1=O,183.9*
COc1cc2c(cc1OC)CN(c1nc(-c3cccnc3)nc3ccccc13)CC2,0.0
COC(=O)C1C(=O)NCC1c1ccccc1 (centres undefined),242.9
CCN(CC)CCCN1C(=O)C(=O)/C(=C(/O)c2ccc3c(c2)OCCO3)C1c1ccco1 (centres undefined),-5.9
COc1ccccc1CNC(=S)Nc1ccc2nc(N3CCN(C)CC3)cc(C)c2c1,-6.7
COc1ccc(/C=C/CN2CCCC(CCC(=O)NCc3ccc(F)c(F)c3)C2)cc1 (centres undefined),141.7
Cc1onc(-c2ccccc2Cl)c1C(=O)Nc1cccc2nsnc12,-77.3
Cc1ccc(S(=O)(=O)NC(N)=NCCc2ccc(Cl)cc2)cc1C,0.0
CCCCn1c(=O)n(CC(=O)Nc2ccc(OC)c(Cl)c2)c(=O)c2c1nc(CO)n2CCC,5.4
CC(=O)c1cn(CCC(C)C)c(=O)[nH]c1=O,7.7
